Data set [1] relates to Huh-7. The data set can be described thus: Induction of apoptosis in human HuH7 cells assessed as downregulation of Bcl-2 expression at 1 to 10 uM after 24 hrs by Western blot analysis. Type of data set: functional, cell-based. The essentials:
(§1)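 Huh-7 cells were treated with DMSO or compound at 1, 5 and 10 μM for 24 h. Cells were lysed in NP-40 buffer with protease and phosphatase inhibitors, and protein was measured by Bradford. Lysate protein was resolved by SDS-PAGE and transferred to PVDF. Membranes were blocked in 5% milk, probed with primary antibodies for 2 h and secondary antibodies for 30 min, and detected by ECL, with β-actin as loading control.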

Data set [2] is described as follows: Effect on total protein expression of Akt in human HuH7 cells at 1 to 10 uM after 24 hrs by immunoblot analysis. The format is cell-based. The following applies: huh-7, 24 h. The method, boiled down:
as §1

Data set [3] addresses DNA topoisomerase 2-alpha (Homo sapiens) (UniProt P11388). The data set can be described thus: Inhibition of human DNA topoisomerase 2-mediated relaxation of supercoiled pBR322 DNA at 10 uM after 30 mins by ethidium bromide staining based agarose gel electrophoresis. The method, boiled down: (§2)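 Human topo I or topo II (2 units) was reacted with 0.2 μg supercoiled pBR322 in 20 μl Tris-HCl pH 7.5 containing KCl, DTT, EDTA, MgCl2 and BSA, with DMSO held at 0.5%, for 30 min at 37°C. The reaction was stopped with SDS. Samples were run on 1% agarose in Tris-acetate/EDTA at 1.5 V/cm for 2-3 h and stained with ethidium bromide. Relaxation was quantified by densitometry of the supercoiled band area.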

The nature of data set [4]: Cell cycle arrest in human HuH7 cells assessed as accumulation at G1 phase at 5 uM for 24 hrs by propidium iodide staining based flow cytometry (reference value: 62.1 +/- 1.4%). Type of data set: functional. The following applies: Huh-7.
In data set [5] the test system is Huh-7. The data set can be described thus: Selectivity index, ratio of IC50 for human MRC5 cells to IC50 for human HuH7 cells. The format is functional.
A short description of data set [6]: Cell cycle arrest in human HuH7 cells assessed as accumulation at G1 phase at 10 uM for 24 hrs by propidium iodide staining based flow cytometry (reference value: 62.1 +/- 1.4%). Type of data set: functional. The conditions noted are these: Huh-7.
Data set [7] relates to Huh-7. The data set can be described thus: Antitumor activity against human HuH7 cells xenografted in zebrafish assessed as reduction in tumor size after 24 to 48 hrs post injection by fluorescence microscopy. The format is functional, cell-based. The essentials:
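About 100 Huh-7 cells were implanted into the yolk sac of anesthetized 48 hpf zebrafish embryos. Embryos were then kept in water containing compound at 0.1 to 2.0 μg/ml for 24 and 48 h post-injection. Embryos were imaged by fluorescence microscopy, with red fluorescence intensity taken as proportional to xenograft tumor size.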

The nature of data set [8]: Cell cycle arrest in human HuH7 cells assessed as accumulation at G1 phase at 1 uM for 24 hrs by propidium iodide staining based flow cytometry (reference value: 62.1 +/- 1.4%). Type of data set: functional. The conditions noted are these: Huh-7.
Data set [9] is described as follows: Cell cycle arrest in human HuH7 cells assessed as accumulation at G2/M phase at 1 uM for 24 hrs by propidium iodide staining based flow cytometry (reference value: 25.2 +/- 3.5%). Type of data set: functional. The following applies: Huh-7.
Data set [10] concerns the target DNA topoisomerase 2-alpha (Homo sapiens) (UniProt P11388). In words: Inhibition of human DNA topoisomerase 2-mediated relaxation of supercoiled pBR322 DNA at 100 uM after 30 mins by ethidium bromide staining based agarose gel electrophoresis. The essentials: as §2
Data set [11] in a line: Cell cycle arrest in human HuH7 cells assessed as accumulation at sub G1 phase at 10 uM for 24 hrs by propidium iodide staining based flow cytometry (reference value: 1.3 +/- 0.7%). Type of data set: functional. The following applies: Huh-7.
The target of data set [12] is RAC-beta serine/threonine-protein kinase (Homo sapiens) (UniProt P31751). The data set can be described thus: Inhibition of AKT2 phosphorylation in human HuH7 cells at 1 to 10 uM after 24 hrs by immunoblot analysis. Type of data set: cell-based. The following applies: Huh-7. The method, boiled down:
as §1

The nature of data set [13]: Induction of apoptosis in human HuH7 cells assessed as upregulation of Bax expression at 1 to 10 uM after 24 hrs by Western blot analysis. The format is functional, cell-based. The following applies: Huh-7. The essentials:
as §1

A short description of data set [14]: Cell cycle arrest in human HuH7 cells assessed as accumulation at G2/M phase at 10 uM for 24 hrs by propidium iodide staining based flow cytometry (reference value: 25.2 +/- 3.5%). The format is functional. The following applies: Huh-7.
The target in data set [15] is Proto-oncogene tyrosine-protein kinase Src (Homo sapiens) (UniProt P12931). In words: Inhibition of Src phosphorylation in human HuH7 cells at 1 to 10 uM after 24 hrs by immunoblot analysis. Type of data set: cell-based. The following applies: Huh-7. The method, boiled down: as §1
Proto-oncogene tyrosine-protein kinase Src (Homo sapiens), sequence (P12931 2-536 limits assumed): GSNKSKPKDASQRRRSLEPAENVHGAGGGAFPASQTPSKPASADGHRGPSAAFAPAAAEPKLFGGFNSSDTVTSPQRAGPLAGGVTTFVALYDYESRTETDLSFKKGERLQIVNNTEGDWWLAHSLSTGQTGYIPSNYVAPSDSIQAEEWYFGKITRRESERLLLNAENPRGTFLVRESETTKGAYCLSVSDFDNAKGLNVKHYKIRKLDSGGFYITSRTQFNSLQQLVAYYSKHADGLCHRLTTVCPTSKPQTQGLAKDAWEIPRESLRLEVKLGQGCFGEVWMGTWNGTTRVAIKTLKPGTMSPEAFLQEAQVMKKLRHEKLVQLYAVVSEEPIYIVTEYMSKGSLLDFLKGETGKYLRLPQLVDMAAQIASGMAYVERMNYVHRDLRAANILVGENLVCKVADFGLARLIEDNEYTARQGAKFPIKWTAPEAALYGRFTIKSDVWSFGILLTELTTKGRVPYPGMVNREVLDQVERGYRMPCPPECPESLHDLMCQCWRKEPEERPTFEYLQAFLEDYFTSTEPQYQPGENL
Data set [16] can be described thus: Cell cycle arrest in human HuH7 cells assessed as accumulation at G2/M phase at 5 uM for 24 hrs by propidium iodide staining based flow cytometry (reference value: 25.2 +/- 3.5%). The format is functional. The conditions noted are these: Huh-7.
A short description of data set [17]: Selectivity index, ratio of IC50 for human MRC5 cells to IC50 for human H1299 cells. The format is functional.
Data set [18] can be described thus: Downregulation of cyclin A expression in human HuH7 cells at 1 to 10 uM after 24 hrs by immunoblot analysis. The format is functional, cell-based. The following applies: Huh-7. The method, boiled down:
as §1

Active and inactive are the calls of the source. No cut-off for these calls is given here.

DNA topoisomerase 2-alpha (Homo sapiens), sequence (P11388 whole entry): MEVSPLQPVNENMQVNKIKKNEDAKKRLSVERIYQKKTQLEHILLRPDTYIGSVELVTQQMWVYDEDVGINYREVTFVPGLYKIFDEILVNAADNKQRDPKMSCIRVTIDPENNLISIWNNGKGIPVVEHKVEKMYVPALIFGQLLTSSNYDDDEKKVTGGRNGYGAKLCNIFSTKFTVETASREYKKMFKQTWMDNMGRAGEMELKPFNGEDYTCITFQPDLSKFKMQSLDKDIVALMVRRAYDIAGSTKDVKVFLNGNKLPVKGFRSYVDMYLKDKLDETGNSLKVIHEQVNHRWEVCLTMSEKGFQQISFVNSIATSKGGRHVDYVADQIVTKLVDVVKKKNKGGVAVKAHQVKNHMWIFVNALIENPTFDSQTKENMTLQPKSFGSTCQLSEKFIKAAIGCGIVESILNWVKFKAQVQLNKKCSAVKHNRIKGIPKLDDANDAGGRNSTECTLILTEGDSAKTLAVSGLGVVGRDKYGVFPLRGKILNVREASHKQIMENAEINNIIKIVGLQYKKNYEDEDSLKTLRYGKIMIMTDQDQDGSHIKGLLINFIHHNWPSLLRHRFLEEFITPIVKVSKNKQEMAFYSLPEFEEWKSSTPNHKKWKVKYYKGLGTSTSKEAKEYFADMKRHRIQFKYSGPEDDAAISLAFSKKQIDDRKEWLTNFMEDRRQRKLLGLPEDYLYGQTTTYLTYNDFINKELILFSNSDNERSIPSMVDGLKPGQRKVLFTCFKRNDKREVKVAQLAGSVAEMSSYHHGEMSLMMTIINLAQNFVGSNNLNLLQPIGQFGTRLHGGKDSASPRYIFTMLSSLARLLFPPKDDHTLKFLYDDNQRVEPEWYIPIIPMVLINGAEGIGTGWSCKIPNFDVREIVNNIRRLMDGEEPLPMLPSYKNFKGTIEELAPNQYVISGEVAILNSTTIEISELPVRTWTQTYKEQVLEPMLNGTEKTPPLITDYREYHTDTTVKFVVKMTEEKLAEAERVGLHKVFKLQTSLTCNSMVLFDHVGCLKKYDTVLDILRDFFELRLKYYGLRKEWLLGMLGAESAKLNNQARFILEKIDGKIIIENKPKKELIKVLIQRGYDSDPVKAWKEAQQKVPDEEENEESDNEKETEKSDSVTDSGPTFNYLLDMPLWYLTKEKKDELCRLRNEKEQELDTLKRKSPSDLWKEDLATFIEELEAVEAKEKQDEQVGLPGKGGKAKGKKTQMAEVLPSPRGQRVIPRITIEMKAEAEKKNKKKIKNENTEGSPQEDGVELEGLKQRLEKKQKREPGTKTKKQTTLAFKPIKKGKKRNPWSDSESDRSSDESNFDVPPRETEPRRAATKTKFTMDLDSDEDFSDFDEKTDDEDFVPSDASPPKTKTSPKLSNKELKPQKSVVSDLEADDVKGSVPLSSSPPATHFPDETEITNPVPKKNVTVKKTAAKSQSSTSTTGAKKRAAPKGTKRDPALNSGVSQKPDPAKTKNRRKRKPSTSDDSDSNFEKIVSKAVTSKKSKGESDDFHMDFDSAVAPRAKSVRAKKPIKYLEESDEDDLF
RAC-beta serine/threonine-protein kinase (Homo sapiens), sequence (P31751 whole entry): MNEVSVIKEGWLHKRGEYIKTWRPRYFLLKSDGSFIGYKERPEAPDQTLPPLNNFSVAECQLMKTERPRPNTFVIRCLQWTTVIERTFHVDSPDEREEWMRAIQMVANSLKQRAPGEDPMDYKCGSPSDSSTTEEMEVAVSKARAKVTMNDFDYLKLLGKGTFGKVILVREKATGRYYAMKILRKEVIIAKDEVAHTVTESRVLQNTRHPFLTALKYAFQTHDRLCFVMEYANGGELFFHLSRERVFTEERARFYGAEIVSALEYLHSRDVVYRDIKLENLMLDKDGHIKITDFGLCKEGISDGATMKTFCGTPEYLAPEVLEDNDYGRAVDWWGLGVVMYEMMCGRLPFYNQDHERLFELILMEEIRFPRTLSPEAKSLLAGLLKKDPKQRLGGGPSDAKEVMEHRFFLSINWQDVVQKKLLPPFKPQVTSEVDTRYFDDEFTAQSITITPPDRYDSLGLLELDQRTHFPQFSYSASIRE

As for `CN(C)CCCNC(=O)c1cccc2nc3c(nc12)-c1ccccc1/C3=N\OCCCN(C)C.Cl`, the Activity entry with Huh-7 [1] is “Dose-dependent effect”; in [2] it was “Non-toxic”; in [4], 35.1%; in data set [6], 30.4%; in data set [8] it was 55.3%; in data set [9], 19.3%. The Activity in data set [11] was 23.4%; in [13], “Dose-dependent effect”; in [14] it was 7.8%; in data set [16], 22.9%. In data set [3], the “topoisomerase 2 inhibition (active/not active)” value is “Active”. Further, the “Ratio IC50” value in the data set with Huh-7 [5] is 49.23; in data set [17] it was 5.45. The inhibition result in the data set on Huh-7 [7] is “Dose-dependent effect”. Further, the “inhibition call (active/not active)” value in [10] was “Active”. Moreover, the inhibition entry in data set [12] and in data set [15] was “Active” in each case. In addition, the result in [18] was Active.

For the origin of these results see ChEMBL document CHEMBL3758117, “Discovery of indeno[1,2-b]quinoxaline derivatives as potential anticancer agents” (Eur J Med Chem, 2016).
